In paper PMC11529722 (Science Advances, 2024):

Experiments:
[1] = molecular target: VCP protein (Homo sapiens, UniProt P55072); assay: BLI; type: binding; settings: immobilized VCP
How it was run: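 Anti-His biosensor hydrated, then His-tagged VCP (50 µg/ml in sodium acetate buffer, pH 6.5) immobilized. Test compound (peptide or polymer) dissolved in tris buffer (pH 8.4) and run over a range of concentrations as analyte. KD, on-rate (ka) and off-rate (kd) were measured for each analyte by biolayer interferometry (BLItz).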

[2] = tested on: C57BL/6J mice; assay: Toxicity in C57BL/6J mice: histopathology scoring; type: in vivo, mouse; settings: C57BL/6J WT mice, 3 mg/kg with respect to peptide, Alzet osmotic pump, 8 weeks, blinded pathologist
How it was run: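 Male C57BL/6J mice, three groups of n = 3–4. Saline, peptide or polymer (3 mg/kg with respect to peptide) given by subcutaneous osmotic pump for 8 weeks.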

[3] = molecular target: pepsin (Sus scrofa, UniProt P00791); assay: Enzymatic degradation assay with pepsin by HPLC; type: in vitro ADME; settings: pepsin 0.1 μM, pH 2, peptide 200 μM, 37°C, up to 150 min, analytical HPLC
[4] = tested on: pronase, chymotrypsin, elastase; assay: Enzyme degradation resistance by SDS-PAGE; type: in vitro ADME; settings: treated separately with pronase, chymotrypsin and elastase for 1 hour, Coomassie Blue
[5] = tested on: R6/2 mice; assay: VCP level in striatal mitochondrial fractions of R6/2 mice; type: in vivo, mouse; settings: 13-week-old R6/2 mice, WB, ATPB loading control
How it was run: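 Striatum of 13-week-old pump-dosed mice homogenised in 250 mM sucrose, 20 mM Hepes pH 7.5, 10 mM KCl, 1.5 mM MgCl₂, EDTA/EGTA. Passed 20× through a 25-gauge needle, iced 30 min. Spun 800g 10 min, then supernatant 10,000g 20 min at 4°C; pellet washed and re-spun. Mitochondria lysed in 1% Triton X-100; VCP Western blot, ATPB loading control.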

[6] = tested on: R6/2 mice; assay: Neuropathology in striatum of R6/2 mice; type: in vivo, mouse; settings: 13-week-old R6/2 mice
[7] = tested on: HdhQ111 cells; assay: Mitochondrial fragmentation assay; type: cell-based, mouse; settings: 3 μM three times for 3 days, anti-Tom20, at least 95 cells per group, n = 3
How it was run: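 HdhQ111 cells dosed at 3 μM three times over 3 days. Fixed in 4% PFA 20 min, permeabilised with 0.1% Triton X-100, blocked with 2% goat serum. Anti-Tom20 (1:4000) overnight at 4°C, Alexa 488 secondary 2 h RT, Hoechst nuclei stain. Confocal imaging; % cells with fragmented mitochondria, ≥95 cells/group, ≥3 independent replicates.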

[8] = tested on: R6/2 mice; assay: In vivo efficacy in HD R6/2 mice: body weight, survival, behavior; set-up: species or system mouse
How it was run: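 Male hemizygous R6/2 mice (HD exon 1, 100–150 CAG) and WT littermates. Saline, peptide (3 mg kg⁻¹ day⁻¹) or polymer (1.69 mg kg⁻¹ day⁻¹) given by subcutaneous 28-day osmotic pump from 6 weeks; pump replaced after 4 weeks. Weekly tail suspension 20 s, weeks 7–13, clasping scored 0–3. Body weight and survival recorded throughout. 13–32 mice/group for behaviour.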

[9] = tested on: C3a in human serum; assay: C3a complement activation ELISA; settings: human serum 4 hours; P1 at 9.9 and 33 μM (3 and 10 mg/kg); n = 4
How it was run: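 Test compound incubated in human serum at 1:250 and 1:500 (compound:serum) for 4 h, then diluted. C3a ELISA: 2 h in C3a antibody-coated wells with shaking, 3 washes, biotin primary antibody 1 h, washes, streptavidin 1 h, substrate 30 min, absorbance 450 nm. Cobra venom factor positive control; DPBS vehicle.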

[10] = tested on: red blood cells; assay: Hemocompatibility: hemolysis; settings: human red blood cells in PBS, 37°C, 1 hour, absorbance 405 nm, n = 4
How it was run: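 Na citrate-anticoagulated whole human blood spun 500g 5 min. Plasma replaced with 150 mM NaCl; wash repeated twice more; RBCs resuspended in PBS. Compound added 1:20 (v/v) to RBC suspension, 37°C 1 h, n = 4. Spun 500g 5 min; supernatant transferred for reading. 20% Triton X-100 positive control; PBS vehicle.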

[11] = tested on: C57BL/6J mice; assay: Toxicity in C57BL/6J mice: complete blood count; type: in vivo, mouse; settings: C57BL/6J WT mice, 3 mg/kg with respect to peptide, Alzet osmotic pump, 8 weeks
How it was run: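 Healthy male C57BL/6J mice in three groups (n = 3 to 4 per group) received test compound at 3 mg/kg with respect to peptide, or saline as negative control, via subcutaneously implanted osmotic pump for 8 weeks.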

[12] = tested on: elastase; assay: elastase; settings: set for optimal enzyme activity, up to 1 hour
[13] = tested on: pronase; assay: pronase; settings: set for optimal enzyme activity, up to 1 hour
[14] = tested on: pepsin; assay: pepsin in hydrochloric acid solution; settings: 37°C, up to 150 min
[15] = tested on: chymotrypsin; assay: chymotrypsin; settings: set for optimal enzyme activity, up to 1 hour

Sequence of VCP protein (P55072 whole entry, species assumed): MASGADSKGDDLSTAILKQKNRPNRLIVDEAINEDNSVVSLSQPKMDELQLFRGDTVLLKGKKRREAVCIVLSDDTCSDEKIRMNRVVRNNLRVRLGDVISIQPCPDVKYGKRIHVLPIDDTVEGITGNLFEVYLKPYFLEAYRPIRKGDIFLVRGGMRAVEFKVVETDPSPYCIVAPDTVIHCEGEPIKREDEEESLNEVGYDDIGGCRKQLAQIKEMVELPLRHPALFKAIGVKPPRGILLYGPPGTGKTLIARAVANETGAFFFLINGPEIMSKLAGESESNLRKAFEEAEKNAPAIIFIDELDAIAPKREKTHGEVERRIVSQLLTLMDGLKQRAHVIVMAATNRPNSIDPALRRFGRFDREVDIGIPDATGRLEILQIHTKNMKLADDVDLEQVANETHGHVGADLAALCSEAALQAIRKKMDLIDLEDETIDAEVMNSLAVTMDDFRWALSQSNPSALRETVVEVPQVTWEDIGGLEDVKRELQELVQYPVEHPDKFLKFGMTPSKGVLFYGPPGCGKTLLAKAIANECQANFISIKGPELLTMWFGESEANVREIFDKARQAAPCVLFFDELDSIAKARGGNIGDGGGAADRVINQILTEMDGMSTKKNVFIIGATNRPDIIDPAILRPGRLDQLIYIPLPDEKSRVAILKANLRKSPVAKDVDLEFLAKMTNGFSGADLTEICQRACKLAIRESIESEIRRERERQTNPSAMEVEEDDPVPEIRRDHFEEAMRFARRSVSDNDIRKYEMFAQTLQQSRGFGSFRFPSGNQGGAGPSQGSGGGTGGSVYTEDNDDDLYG
Sequence of pepsin (Sus scrofa, UniProt P00791) (P00791 60-385): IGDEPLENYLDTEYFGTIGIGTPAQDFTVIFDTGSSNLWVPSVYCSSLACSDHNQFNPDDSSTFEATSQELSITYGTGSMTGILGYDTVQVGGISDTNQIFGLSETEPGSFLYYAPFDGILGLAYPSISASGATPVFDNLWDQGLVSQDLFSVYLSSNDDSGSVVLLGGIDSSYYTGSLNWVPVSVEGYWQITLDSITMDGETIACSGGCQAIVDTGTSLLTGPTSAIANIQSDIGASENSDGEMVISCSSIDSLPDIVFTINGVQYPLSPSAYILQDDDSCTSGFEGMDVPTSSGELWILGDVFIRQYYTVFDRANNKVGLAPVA

Which results are given for HVLVMSATRR [P1]?
fold decrease in dissociation constant compared to the HV3-TAT peptide [1]: 150 fold; koff ([1]; dissociation rate constant): 2.5e-05 s⁻¹; organ pathology vs saline control group [2]: no significant differences in pathology; cleavage by pepsin [3]: no cleavage observed; molecular weight after enzyme treatment (gel electrophoresis) [4]: maintained molecular weight; VCP level on striatal mitochondria [5]: blocks aberrant VCP mitochondrial translocation; striatal BDNF level compared to the HV3-TAT treatment group ([6]; Western blot): significantly higher level of BDNF; mtHtt aggregates in striatum vs saline-treated R6/2 mice ([6]; anti-Htt EM48 staining, n = 6): reduced number of mtHtt aggregates; DARPP-32 immunohistochemical staining in striatum ([6]; n = 6): Enhanced levels of DARPP-32; mitochondrial fragmentation vs vehicle [7]: marked reduction in the number of fragmented mitochondria; effects of treatment on WT mice ([8]; WT littermates, P1 1.69 mg kg^−1 day^−1, 6 to 13 weeks of age): no significant effects on motor activity, body weight, or neuropathology; body weight vs R6/2 saline control ([8]; male R6/2 mice, 3 mg kg^−1 day^−1 per peptide (P1 1.69 mg kg^−1 day^−1), Alzet pump, 6 to 13 weeks of age): significantly inhibiting weight loss; survival vs R6/2 saline control ([8]; male R6/2 mice, 3 mg kg^−1 day^−1 per peptide, Alzet pump, 6 to 13 weeks of age): extended survival; clasping times compared to HV3-TAT-treated mice ([8]; male R6/2 mice, tail suspension test): shorter clasping times; hindlimb clasping behavior ([8]; male R6/2 mice, tail suspension test weekly, 3 mg kg^−1 day^−1 per peptide, Alzet pump): attenuated the clasping behavior; C3a complement activation compared to vehicle [9]: did not show a statistically significant difference in activity; hemolytic activity compared to vehicle control [10]: nonsignificant; complete blood count and blood chemistry profile vs saline [11]: no significant deviation of any markers

HVLVMSATRR was tested. Which not cleaved [12] did it give?
Its not cleaved is “maintained molecular weight after 1 hour”.

What about the not cleaved [13] of the same sequence?
The not cleaved was “maintained molecular weight after 1 hour”.

And the not cleaved [14]?
Its not cleaved is “no cleavage observed for up to 150 min”.

And the not cleaved [15]?
Its not cleaved is “maintained molecular weight after 1 hour”.
